According to ChEMBL document CHEMBL1145200, “4-Benzyl and 4-benzoyl-3-dimethylaminopyridin-2(1H)-ones: in vitro evaluation of new C-3-amino-substituted and C-5,6-alkyl-substituted analogues against clinically important HIV mutant strains” (J Med Chem, 2005):
pIC50: −log10 of the molar value.

Key:
[1] = tested on: Human immunodeficiency virus 1; assay: In vitro inhibitory concentration against HIV L100I and K103N mutant strain; type: functional, organism-based
Method in brief: (§1)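 MT4 human T-lymphoblastoid cells, grown in RPMI 1640 with 10% fetal calf serum and antibiotics at 37 °C under 5% CO2. Mutant HIV-1 strains were added at 200 CCID50/well with 30 000 cells/well across a compound concentration range. After 5 days at 37 °C, viability was read by MTT colorimetry. EC50 is the concentration giving 50% infection relative to the drug-free control.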

[2] = tested on: Human immunodeficiency virus 1; assay: In vitro inhibitory concentration against HIV LAI cell line; type: functional, organism-based; details: Human immunodeficiency virus 1, LAI
Method in brief: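 HIV-1 LAI was added at 200 CCID50/well to MT4 human T-lymphoblastoid cells (30 000 cells/well) across a concentration range of compound. Cells were grown in RPMI 1640 with 10% fetal calf serum and antibiotics. After 5 days at 37 °C in 5% CO2, cell viability was read by MTT colorimetry. EC50 was the concentration giving 50% infection versus the drug-free control.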

[3] = tested on: Human immunodeficiency virus 1; assay: In vitro inhibitory concentration against HIV K101E mutant strain; type: functional, organism-based; method in brief: as §1
[4] = tested on: Human immunodeficiency virus 1; assay: In vitro inhibitory concentration against HIV E138K mutant strain; type: functional, organism-based; method in brief: as §1
[5] = tested on: Human immunodeficiency virus 1; assay: In vitro inhibitory concentration against HIV K101E and K103N mutant strain; type: functional, organism-based; method in brief: as §1
[6] = tested on: Human immunodeficiency virus 1; assay: In vitro inhibitory concentration against HIV-1 Y181C mutant strain; type: functional, organism-based; method in brief: as §1
[7] = tested on: Human immunodeficiency virus 1; assay: In vitro inhibitory concentration against HIV V179E mutant strain; type: functional, organism-based; method in brief: as §1
[8] = tested on: Human immunodeficiency virus 1; assay: In vitro inhibitory concentration against HIV G190S mutant strain; type: functional, organism-based; method in brief: as §1
[9] = tested on: Human immunodeficiency virus 1; assay: In vitro inhibitory concentration against HIV G190A mutant strain; type: functional, organism-based; method in brief: as §1
[10] = tested on: Human immunodeficiency virus 1; assay: In vitro inhibitory concentration against HIV F227L and V106A mutant strain; type: functional, organism-based; method in brief: as §1
[11] = tested on: Human immunodeficiency virus 1; assay: In vitro inhibitory concentration against HIV L100I mutant strain; type: functional, organism-based; method in brief: as §1
[12] = tested on: Human immunodeficiency virus 1; assay: Selective index value (ratio of CC50 to IC50 value)against HIV LAI cell line; type: functional
Method in brief: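 Ratio of CC50 to IC50 against LAI. CC50 came from mock-infected MT4 cultures (30 000 cells/well) given the same compound concentration range, run in parallel with LAI-infected cultures (200 CCID50/well). Incubation was 5 days at 37 °C in 5% CO2, with MTT viability read-out.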

[13] = tested on: Human immunodeficiency virus 1; assay: In vitro inhibitory concentration value against HIV K103N and Y181C mutant strain; type: functional, organism-based; method in brief: as §1
[14] = tested on: Human immunodeficiency virus 1; assay: In vitro inhibitory concentration against HIV K103N mutant strain; type: functional, organism-based; method in brief: as §1
[15] = tested on: Human immunodeficiency virus 1; assay: In vitro inhibitory concentration against HIV Y188L mutant strain; type: functional, organism-based; method in brief: as §1
[16] = tested on: Human immunodeficiency virus 1; assay: In vitro inhibitory concentration against HIV F227C mutant strain; type: functional, organism-based; method in brief: as §1
[17] = tested on: Human immunodeficiency virus 1; assay: In vitro inhibitory concentration against HIV V106A mutant strain; type: functional, organism-based; method in brief: as §1

Row | SMILES | pIC50 [1] | pIC50 [2] | pIC50 [3] | pIC50 [4] | pIC50 [5] | pIC50 [6] | pIC50 [7] | pIC50 [8] | pIC50 [9] | pIC50 [10] | pIC50 [11] | SI [12] | pIC50 [13] | pIC50 [14] | pIC50 [15] | pIC50 [16] | pIC50 [17]
1 | CCc1c(C)nc(O)c(N(C)CCOC)c1C(=O)c1cccc(C)c1 | 7.77 | 9.00 | 8.52 | 8.52 | 7.82 | 6.20 | 9.00 | 8.52 | 8.52 | 6.60 | 8.10 | 79400 | 5.55 | 7.70 | 5.90 | 6.65 | –
2 | COCCCc1c(C)nc(O)c(N(C)C)c1C(=O)c1cccc(C)c1 | 7.20 | 8.10 | 7.49 | 7.70 | 6.80 | 6.80 | 8.10 | 7.49 | 7.80 | 7.40 | 7.70 | 1260 | 6.70 | 6.90 | 6.80 | 6.20 | 7.40
3 | CCc1c(C)[nH]c(=O)c(N(C)C(C)COC)c1Cc1cc(C)cc(C)c1 (stereo not drawn) | 6.00 | 8.22 | 7.24 | 7.77 | 6.44 | 6.40 | 8.05 | 7.21 | 7.11 | 5.00 | 7.10 | 7940 | 5.06 | 7.10 | 6.60 | 6.06 | –
4 | CCc1c(C)[nH]c(=O)c(N(C)C)c1C(=O)c1cc(C)cc(C)c1 | 7.40 | – | 8.10 | 8.30 | 7.89 | 7.20 | 8.70 | 8.40 | 7.89 | 6.40 | 8.22 | 2510 | 6.80 | 8.00 | 6.80 | 6.20 | 8.22
5 | CCc1c(C)[nH]c(=O)c(N(C)CCOC)c1Cc1cccc(C)c1 | 6.10 | 9.00 | 7.80 | 8.10 | 7.00 | 6.10 | 8.40 | 7.41 | 7.00 | 5.40 | 8.22 | 10000 | 5.00 | 7.10 | 6.40 | 6.10 | 7.20
6 | CCc1c(C)[nH]c(=O)c(N(C)CC)c1Cc1cc(C)cc(C)c1 | 6.22 | 8.10 | 7.10 | 7.20 | 6.86 | 6.50 | 7.49 | 6.50 | 7.20 | – | 7.20 | 3980 | 5.51 | 7.10 | 5.90 | 5.95 | 6.50
7 | CCc1c(C)[nH]c(=O)c(N(C)C)c1Cc1cc(C)cc(C)c1 | – | – | 7.80 | – | – | 7.00 | – | – | 7.20 | – | 7.30 | 12600 | 6.10 | 7.49 | 6.60 | – | 7.40
8 | CCc1c(C)[nH]c(=O)c(N(C)CCOC)c1Cc1cc(C)cc(C)c1 | 6.92 | 8.70 | 8.00 | 8.00 | 7.16 | 6.50 | 8.52 | 7.38 | 7.80 | 5.60 | 8.52 | 20000 | 5.48 | 7.20 | 7.00 | 6.47 | –
9 | Cc1ccnc2c1NC(=O)c1cccnc1N2C1CC1 [NEVIRAPINE] | – | – | – | 7.30 | – | 5.00 | 6.71 | 7.36 | – | 6.79 | – | – | 4.00 | – | 4.00 | 6.87 | –
10 | CCc1c(CO)nc(O)c(N(C)C)c1C(=O)c1cc(C)cc(C)c1 | 7.70 | 9.00 | 8.30 | 8.40 | 8.15 | 7.14 | 9.00 | 8.70 | 8.52 | 6.10 | 9.00 | 12600 | 6.83 | 8.52 | 6.20 | 6.63 | –
11 | O=C1Nc2ccc(Cl)cc2[C@@](C#CC2CC2)(C(F)(F)F)O1 [EFAVIRENZ] | 5.00 | – | 8.22 | 8.70 | – | – | 8.30 | 6.60 | 8.00 | 7.60 | 7.40 | – | – | – | – | – | 7.40
12 | CCc1c(C)[nH]c(=O)c(N(C)CC)c1Cc1cccc(/C=C/C#N)c1 | 6.70 | 9.00 | 8.22 | 8.22 | 6.80 | 7.49 | 8.70 | 6.90 | 8.00 | 5.50 | 8.00 | 10000 | 6.70 | 8.22 | 6.60 | 6.10 | 8.10
